Entries after “also recorded” stand apart in the source; their conditions may differ.
Target: T1, hCCK2R (Homo sapiens, UniProt P32239)
T1 sequence (P32239 1-447): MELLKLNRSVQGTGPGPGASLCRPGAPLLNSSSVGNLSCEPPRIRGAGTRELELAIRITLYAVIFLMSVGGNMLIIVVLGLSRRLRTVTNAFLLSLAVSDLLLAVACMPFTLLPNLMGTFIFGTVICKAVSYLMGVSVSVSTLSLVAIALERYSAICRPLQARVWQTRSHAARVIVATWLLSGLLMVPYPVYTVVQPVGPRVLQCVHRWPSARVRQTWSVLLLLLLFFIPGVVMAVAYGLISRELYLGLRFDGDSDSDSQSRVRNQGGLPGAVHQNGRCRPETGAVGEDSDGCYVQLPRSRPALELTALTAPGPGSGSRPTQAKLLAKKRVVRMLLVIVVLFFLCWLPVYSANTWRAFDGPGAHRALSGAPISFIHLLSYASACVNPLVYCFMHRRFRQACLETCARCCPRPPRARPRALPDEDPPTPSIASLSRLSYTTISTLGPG
Experiment: Competitive binding assay
Conditions: against probe 3 (15 nM); concentration range 10^-5 to 10^-12 M
Outline: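 HEK-293 cells engineered to overexpress hCCK2R and hMC4R, kept in selective medium and seeded at 240,000 cells/well in six-well plates (~1 × 10^6 cells at 90% confluence). Medium replaced with test compound (10^-5 to 10^-12 M, twelve levels) plus 15 nM Eu-labelled CCK4 probe in binding buffer for 1 h, 37 °C, CO₂. Cells pelleted and washed three times in basic buffer. DELFIA enhancement for 1 h, 37 °C. Supernatant read by TRF. Ki reported with SEM.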

Row | Structure (SMILES) | Competitive inhibition of probe 3 binding (in words)
1 | NC(=O)[C@H](CO)NC(=O)CCCCCn1cc(COc2cc(OCc3cn(CCCCCC(=O)N[C@@H](CO)C(N)=O)nn3)cc(OCc3cn(CCCCCC(=O)N[C@@H](CO)C(N)=O)nn3)c2)nn1 [Compound 16] | not competitive inhibitors; also recorded: did not interfere with the binding and uptake of probe 3
2 | NC(=O)[C@H](CO)NC(=O)CCCCCn1cc(CN(Cc2cn(CCCCCC(=O)N[C@@H](CO)C(N)=O)nn2)Cc2cn(CCCCCC(=O)N[C@@H](CO)C(N)=O)nn2)nn1 [Compound 15] | not competitive inhibitors; also recorded: did not interfere with the binding and uptake of probe 3
